{"source": "ChEMBL document CHEMBL1138791", "about": "“Acyl sulfonamide anti-proliferatives: benzene substituent structure-activity relationships for a novel class of antitumor agents” (J Med Chem, 2004)", "key": {"[1]": {"system": "HCT-116", "experiment": "Diameter of zone of inhibition for cell colony formation of solid tumor HCT116 at the dose of 210 ug: range is 6.5-8.125", "format": "functional, Homo sapiens", "summary_of_the_method": "(§1)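 HCT116, L1210 leukaemia and normal fibroblast cells were seeded in soft agar in separate 60 mm dishes. The compound was applied to a filter-paper disk laid on the agar. Colony-formation inhibition zones were read after 6–7 days at 37 °C and expressed in zone units (200 units = 6.5 mm; 950 = total inhibition; 0 = none). n > 2 unless otherwise indicated.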"}, "[2]": {"experiment": "Diameter of zone of inhibition for cell colony formation of normal fibroblast at the dose of 210 ug; Range is 0-6.5", "format": "functional, Homo sapiens", "summary_of_the_method": "(§2)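 Soft agar disk diffusion: leukemia (L1210), solid tumor (HCT116, or colon H15) and normal fibroblast cells seeded in soft agar in separate 60 mm dishes. Compound applied to a filter paper disk (dose in μg/disk) set on the agar. Colony-formation inhibition zones read after 6–7 days at 37 °C. 200 zone units = 6.5 mm; 950 = total inhibition; a range marks partial colony shrinkage. n > 2 unless noted.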"}, "[3]": {"system": "L1210", "experiment": "Diameter of zone of inhibition for cell colony formation of leukemia L1210 at the dose of 210 ug", "format": "functional, Mus musculus", "summary_of_the_method": "as §2"}, "[4]": {"experiment": "Diameter of zone of inhibition for cell colony formation of normal fibroblast at the dose of 210 ug", "format": "functional, Homo sapiens", "summary_of_the_method": "as §2"}, "[5]": {"system": "L1210", "experiment": "Diameter of zone of inhibition for cell colony formation of leukemia L1210 at the dose of 210 ug; Range is 0-8.125", "format": "functional, Mus musculus", "summary_of_the_method": "as §2"}, "[6]": {"system": "HCT-116", "experiment": "Diameter of zone of inhibition for cell colony formation of solid tumor HCT116 at the dose of 210 ug", "format": "functional, Homo sapiens", "summary_of_the_method": "as §1"}, "[7]": {"experiment": "Diameter of zone of inhibition for cell colony formation of normal fibroblast at the dose of 190 ug; Range is 0-10.25", "format": "functional, Homo sapiens", "summary_of_the_method": "as §2"}, "[8]": {"system": "HCT-116", "experiment": "Diameter of zone of inhibition for cell colony formation of solid tumor HCT116 at the dose of 190 ug; Range is 22.75-24.375", "format": "functional, Homo sapiens", "summary_of_the_method": "as §1"}, "[9]": {"system": "L1210", "experiment": "Diameter of zone of inhibition for cell colony formation of leukemia L1210 at the dose of 190 ug", "format": "functional, Mus musculus", "summary_of_the_method": "as §2"}, "[10]": {"system": "HCT-116", "experiment": "Diameter of zone of inhibition for cell colony formation of solid tumor HCT116 at the dose of 190 ug", "format": "functional, Homo sapiens", "summary_of_the_method": "as §2"}, "[11]": {"experiment": "Diameter of zone of inhibition for cell colony formation of normal fibroblast at the dose of 190 ug; Range is 0-12.35", "format": "functional, Homo sapiens", "summary_of_the_method": "as §2"}, "[12]": {"experiment": "Diameter of zone of inhibition for cell colony formation of normal fibroblast at the dose of 190 ug; Range is 0-13.65", "format": "functional, Homo sapiens", "summary_of_the_method": "as §2"}, "[13]": {"system": "Panel (Carcinoma cell lines)", "experiment": "Mean graph mid point value for cytotoxic activity against human cancer cell lines was determined", "format": "functional", "summary_of_the_method": "(§3)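 Cell-line screen run at NCI by published procedures. […] The mean graph midpoint is taken across all human cancer cell lines successfully tested.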"}, "[14]": {"system": "HL-60", "experiment": "Growth inhibitory activity against human leukemia HL-60 (TB) cell line", "format": "functional", "set-up": "unit not given here"}, "[15]": {"system": "SW-620", "experiment": "Growth inhibitory activity against human colon SW620 cell line", "format": "functional", "summary_of_the_method": "as §3"}, "[16]": {"system": "HT-29", "experiment": "Growth inhibitory activity against human colon HT-29 cell line", "format": "functional", "summary_of_the_method": "as §3"}, "[17]": {"system": "L1210", "experiment": "Diameter of zone of inhibition for cell colony formation of leukemia L1210 at the dose of 190 ug; Range is 0-5.525", "format": "functional, Mus musculus", "summary_of_the_method": "as §2"}, "[18]": {"system": "HCT-116", "experiment": "Growth inhibitory activity against human colon HCT116 cell line", "format": "functional", "summary_of_the_method": "as §3"}, "[19]": {"system": "NCI-H522", "experiment": "Growth inhibitory activity against human lung NCI-H522 cell line", "format": "functional", "summary_of_the_method": "as §3"}, "[20]": {"system": "MCF7", "experiment": "Growth inhibitory activity against human breast MCF-7 cell line", "format": "functional", "summary_of_the_method": "as §3"}, "[21]": {"system": "RXF 393", "experiment": "Growth inhibitory activity against human renal RXF-393 cell line", "format": "functional", "summary_of_the_method": "as §3"}, "[22]": {"experiment": "Diameter of zone of inhibition for cell colony formation of normal fibroblast at the dose of 190 ug; Range is 0-6.5", "format": "functional, Homo sapiens", "summary_of_the_method": "as §2"}, "[23]": {"system": "L1210", "experiment": "Diameter of zone of inhibition for cell colony formation of leukemia L1210 at the dose of 190 ug; Range is 3.75-4.875", "format": "functional, Mus musculus", "summary_of_the_method": "as §2"}, "[24]": {"experiment": "Diameter of zone of inhibition for cell colony formation of normal fibroblast at the dose of 210 ug; Range is 0-13.975", "format": "functional, Homo sapiens", "summary_of_the_method": "as §2"}, "[25]": {"system": "L1210", "experiment": "Diameter of zone of inhibition for cell colony formation of leukemia L1210 at the dose of 210 ug; Range is 3.75-5.525", "format": "functional, Mus musculus", "summary_of_the_method": "as §2"}, "[26]": {"system": "L1210", "experiment": "Diameter of zone of inhibition for cell colony formation of leukemia L1210 at the dose of 200 ug; Range is 1.3-5.85", "format": "functional, Mus musculus", "summary_of_the_method": "as §2"}, "[27]": {"experiment": "Diameter of zone of inhibition for cell colony formation of normal fibroblast at the dose of 200 ug; Range is 0-11.7", "format": "functional, Homo sapiens", "summary_of_the_method": "as §2"}, "[28]": {"system": "HCT-116", "experiment": "Diameter of zone of inhibition for cell colony formation of solid tumor HCT116 at the dose of 200 ug", "format": "functional, Homo sapiens", "summary_of_the_method": "as §1"}, "[29]": {"experiment": "Diameter of zone of inhibition for cell colony formation of normal fibroblast at the dose of 200 ug; Range is 0-16.9", "format": "functional, Homo sapiens", "summary_of_the_method": "as §2"}, "[30]": {"system": "L1210", "experiment": "Diameter of zone of inhibition for cell colony formation of leukemia L1210 at the dose of 200 ug; Range is 0-9.1", "format": "functional, Mus musculus", "summary_of_the_method": "as §2"}}}
{"molecule": "Cc1cccc(S(=O)(=O)NC(=O)c2ccc(Cl)cc2Cl)c1", "values": [{"measurement": "Inhibition", "setting": "[1]", "value": 8.12, "unit": "mm"}, {"measurement": "Inhibition", "setting": "[2]", "value": 6.5, "unit": "mm"}, {"measurement": "Inhibition", "setting": "[3]", "value": 6.5, "unit": "mm"}]}
{"molecule": "Nc1cc(Cl)ccc1C(=O)NS(=O)(=O)c1ccc(Cl)cc1", "values": [{"measurement": "Inhibition", "setting": "[4]", "value": 8.77, "unit": "mm"}, {"measurement": "Inhibition", "setting": "[5]", "value": 8.12, "unit": "mm"}, {"measurement": "Inhibition", "setting": "[6]", "value": 19.82, "unit": "mm"}]}
{"molecule": "Cc1cc(Br)ccc1C(=O)NS(=O)(=O)c1ccc(Cl)cc1", "values": [{"measurement": "Inhibition", "setting": "[7]", "value": 10.25, "unit": "mm"}, {"measurement": "Inhibition", "setting": "[8]", "value": 24.37, "unit": "mm"}, {"measurement": "Inhibition", "setting": "[9]", "value": 0, "unit": "mm"}]}
{"molecule": "Cc1ccc(S(=O)(=O)NC(=O)c2ccc(Cl)cc2Cl)cc1Cl", "values": [{"measurement": "Inhibition", "setting": "[10]", "value": 18.52, "unit": "mm"}, {"measurement": "Inhibition", "setting": "[11]", "value": 12.35, "unit": "mm"}]}
{"molecule": "COc1ccc(S(=O)(=O)NC(=O)c2ccc(Cl)cc2Cl)cc1OC", "values": [{"measurement": "Inhibition", "setting": "[2]", "value": 6.5, "unit": "mm"}, {"measurement": "Inhibition", "setting": "[6]", "value": 16.25, "unit": "mm"}, {"measurement": "Inhibition", "setting": "[3]", "value": 0, "unit": "mm"}]}
{"molecule": "COc1ccc(S(=O)(=O)NC(=O)c2ccc(Cl)cc2Cl)cc1", "values": [{"measurement": "Inhibition", "setting": "[12]", "value": 13.65, "unit": "mm"}, {"measurement": "Inhibition", "setting": "[10]", "value": 21.12, "unit": "mm"}, {"measurement": "MGM", "setting": "[13]", "value": 28.8}, {"measurement": "GI50", "setting": "[14]", "value": 38.9}, {"measurement": "GI50", "setting": "[15]", "value": 9.5, "unit": "µM"}, {"measurement": "GI50", "setting": "[16]", "value": 41.5, "unit": "µM"}, {"measurement": "Inhibition", "setting": "[17]", "value": 5.52, "unit": "mm"}, {"measurement": "GI50", "setting": "[18]", "value": 3.5, "unit": "µM"}, {"measurement": "GI50", "setting": "[19]", "value": 39.6, "unit": "µM"}, {"measurement": "GI50", "setting": "[20]", "value": 23.9, "unit": "µM"}, {"measurement": "GI50", "setting": "[21]", "value": 6.4, "unit": "µM"}]}
{"molecule": "Cc1cc(Cl)ccc1C(=O)NS(=O)(=O)c1ccc(Cl)cc1", "values": [{"measurement": "MGM", "setting": "[13]", "value": 41.7}, {"measurement": "GI50", "setting": "[14]", "value": 49.5}, {"measurement": "GI50", "setting": "[15]", "value": 37.9, "unit": "µM"}, {"measurement": "GI50", "setting": "[16]", "value": 100, "unit": "µM"}, {"measurement": "GI50", "setting": "[18]", "value": 9.7, "unit": "µM"}, {"measurement": "GI50", "setting": "[19]", "value": 100, "unit": "µM"}, {"measurement": "GI50", "setting": "[20]", "value": 17.7, "unit": "µM"}, {"measurement": "GI50", "setting": "[21]", "value": 8.6, "unit": "µM"}]}
{"molecule": "O=C(NS(=O)(=O)c1cccc(Cl)c1)c1ccc(Cl)cc1Cl", "values": [{"measurement": "Inhibition", "setting": "[22]", "value": 6.5, "unit": "mm"}, {"measurement": "Inhibition", "setting": "[10]", "value": 16.73, "unit": "mm"}, {"measurement": "Inhibition", "setting": "[23]", "value": 4.87, "unit": "mm"}]}
{"molecule": "O=C(NS(=O)(=O)c1ccc(Br)cc1)c1ccc(Cl)cc1Cl", "values": [{"measurement": "Inhibition", "setting": "[24]", "value": 13.97, "unit": "mm"}, {"measurement": "Inhibition", "setting": "[6]", "value": 20.15, "unit": "mm"}, {"measurement": "Inhibition", "setting": "[25]", "value": 5.52, "unit": "mm"}]}
{"molecule": "O=C(NS(=O)(=O)c1ccc(Cl)c(Cl)c1)c1ccc(Cl)cc1Cl", "values": [{"measurement": "Inhibition", "setting": "[26]", "value": 5.85, "unit": "mm"}, {"measurement": "Inhibition", "setting": "[27]", "value": 11.7, "unit": "mm"}, {"measurement": "Inhibition", "setting": "[28]", "value": 18.2, "unit": "mm"}]}
{"molecule": "O=C(NS(=O)(=O)c1ccc(F)cc1)c1ccc(Cl)cc1Cl", "values": [{"measurement": "Inhibition", "setting": "[29]", "value": 16.9, "unit": "mm"}, {"measurement": "Inhibition", "setting": "[30]", "value": 9.1, "unit": "mm"}, {"measurement": "Inhibition", "setting": "[28]", "value": 28.6, "unit": "mm"}]}
